The text below walks through data of ChEMBL document CHEMBL1153756, “Synthesis and pharmacological evaluation of N-phenyl-acetamide sulfonamides designed as novel non-hepatotoxic analgesic candidates” (Eur J Med Chem, 2009).

Active and inactive are the calls of the source. No cut-off for these calls is given here.

The subject of data set [1] is Mus musculus. In words: Analgesic activity in Swiss mouse at 100 umol/kg, po after 30 mins by hot plate test. The class given is functional. The essentials:
(§1)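 Swiss mice (20–30 g) given 100 µmol/kg orally and placed on a hot plate at 55 ± 1 °C. Latency to fore- or hind-paw licking or jumping recorded 30, 60, 90 and 120 min after dosing. Baseline is the mean reaction time at 30 and 60 min before dosing. n = 6–8. ANOVA with Dunnett test vs control.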
For orientation: Hot-plate and tail-flick tests time the reaction to a heat stimulus.

Data set [2] concerns Mus musculus. Put plainly: Analgesic activity in Swiss mouse at 100 umol/kg, po after 60 mins by hot plate test. The class given is functional. A digest of the protocol: as §1
Data set [3] has as its system Mus musculus. In words: Analgesic activity in Swiss mouse at 100 umol/kg, po after 90 mins by hot plate test. The class given is functional. A digest of the protocol:
as §1

Data set [4] has as its system Mus musculus. In words: Analgesic activity in Swiss mouse at 100 umol/kg, po after 120 mins by hot plate test. It counts as functional. A digest of the protocol: as §1
Data set [5] has as its system Mus musculus. Put plainly: Antihyperalgesic activity in Swiss mouse assessed as inhibition of formalin-induced nociception at 100 umol/kg, po administered 40 mins before formalin challenge measured after 15 to 30 mins. The class given is functional, organism-based. The essentials:
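Swiss mice given 100 µmol/kg p.o. (vehicle arabic gum) 40 min before 20 µL of 2% formalin in 0.9% saline s.c. into the right hind paw. Licking/biting time recorded 0–5 min (neurogenic phase) and 15–30 min (inflammatory phase). n = 6. Mean ± S.E.M. ANOVA with Dunnett test vs control.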

Data set [6] has as its system Mus musculus. Put plainly: Hypothermic activity in Swiss mouse assessed as decrease in rectal body temperature at 100 umol/kg, po after 1 hr at room temperature. It counts as organism-based. The following applies: in vivo. The essentials: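 Swiss mice with normal rectal temperature (37.0–38.0 °C) were acclimatized 1 h at 25 °C room temperature, and baseline rectal temperature was taken. Animals were then dosed orally at 100 µmol/kg, and rectal temperature was re-measured 1 h later; change from baseline reported, n = 8, mean ± S.E.M., Dunnett versus control.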

Data set [7] deals with Mus musculus. In words: Analgesic activity in Swiss mouse assessed as inhibition of acetic acid-induced abdominal writhings at 100 umol/kg, po administered 60 mins before acetic acid challenge relative to control. Further details: scale not given: the % may be the effect or the level left. Background: In writhing tests, fewer writhes than in controls are read as antinociception.

In data set [8] the test system is Mus musculus. Put plainly: Analgesic activity in po dosed Swiss mouse assessed as inhibition of acetic acid-induced abdominal writhings administered 60 mins before acetic acid challenge measured for 25 mins. The class given is functional. The note with it: Abdomen. The essentials: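 Swiss mice (20–30 g). Oral dosing before i.p. 0.6% (v/v) acetic acid, 0.1 mL/10 g. Writhes (abdominal contraction, pelvic rotation, hind-limb extension) counted for 20 min starting 5 min after injection. Result expressed as % inhibition vs vehicle controls. Screening at 100 µmol/kg p.o.; dose-response at 100, 30, 10 and 3 µmol/kg with ID50 by linear regression. n = 8.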

Data set [9] concerns Mus musculus. In words: Antihyperalgesic activity in Swiss mouse assessed as inhibition of formalin-induced nociception at 100 umol/kg, po administered 40 mins before formalin challenge measured after 0 to 5 mins. It counts as functional, organism-based.
Data set [10] concerns Mus musculus. Put plainly: Hepatotoxicity in Swiss mouse assessed as increase in serum gamma-glutamyl transferase at 100 umol/kg, po for five days after 24 hrs of last dose. The following applies: in vivo. It counts as toxicity, organism-based. A digest of the protocol: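 Swiss mice received 100 µmol/kg p.o. daily for five days (n = 6; vehicle n = 5). 24 h after the last dose, blood was drawn under ethyl ether anaesthesia, and serum was separated at 3000 × g for 15 min and kept at 4 °C. gGT was assayed by a kinetic kit method, in U/L. ANOVA with Dunnett test.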

Data set [11] has as its system Mus musculus. Put plainly: Hepatotoxicity in Swiss mouse assessed as changes in morphology of liver parenchyma at 100 umol/kg, po for five days after 24 hrs of last dose. It counts as toxicity, organism-based. The following applies: in vivo. The essentials:
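Swiss mice given 100 µmol/kg p.o. daily for 5 days; controls received vehicle. After blood collection 24 h post last dose, animals were killed with CO₂; ten liver samples per animal (two each from left, right, left middle, right middle and caudate lobes) fixed in 10% neutral buffered formalin, H&E stained, examined at 100× and 400× for necrosis or degeneration.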

Data set [12] has as its system Mus musculus. In words: Analgesic activity in Swiss mouse at 15 umol/kg, ip after 30 mins by hot plate test. The class given is functional. A digest of the protocol:
(§2)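 Hot-plate reference arm in Swiss mice: morphine 15 µmol/kg i.p. Animals placed on a plate at 55 ± 1 °C. Paw-licking or jumping latency read 30, 60, 90 and 120 min after treatment. Baseline is the mean of readings at 30 and 60 min before treatment. n = 8.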

Data set [13] deals with Mus musculus. In words: Analgesic activity in Swiss mouse at 15 umol/kg, ip after 60 mins by hot plate test. The class given is functional. The essentials: as §2
Data set [14] has as its system Mus musculus. In words: Analgesic activity in Swiss mouse at 15 umol/kg, ip after 90 mins by hot plate test. It counts as functional. A digest of the protocol: as §2
The test system of data set [15] is Mus musculus. In words: Analgesic activity in Swiss mouse at 15 umol/kg, ip after 120 mins by hot plate test. It counts as functional. The essentials: as §2

Consider `CC(=O)Nc1ccc(S(=O)(=O)N2CCOCC2)cc1`, for which the Activity in data set [1] was 22%; in data set [2], 23.3%; in data set [3] it was 20.7%; in data set [4], 8%; in data set [6] it was -1.4 °C; in [7], 43.2%. The result in data set [5] was inactive.

Consider `CC(=O)Nc1ccc(S(=O)(=O)N2CCN(C)CC2)cc1`, for which the Activity result in [8] is “Dose-dependent effect”; in [1], 57.5%; in data set [2], 47.9%; in [3] it was 19.6%; in data set [4] it was 21.3%; in data set [6], -1.8 °C. Besides, the figures for the Activity result in [10], in [11] and in [7] were “Non-toxic”, “Non-toxic” and 75%, respectively. Besides, the result in data set [9] and in data set [5] was inactive.

Consider `CC(=O)Nc1ccc(S(=O)(=O)N2CCCCC2)cc1`, for which the Activity in data set [1] was 26.5%; in data set [2] it was 14.3%; in [3], 18.2%; in [4] it was 30.7%; in [6], -0.8 °C; in data set [7], 29.6%. The outcome in [5] was Active.

As for `CN1CC[C@]23c4c5ccc(O)c4O[C@H]2[C@@H](O)C=C[C@H]3[C@H]1C5` [MORPHINE], the Activity in data set [12] is on record as 78.9%; in [13] it was 74.7%; in data set [14], 57.8%; in data set [15], 32.1%.

As to `CC(=O)Nc1ccc(O)cc1` [ACETAMINOPHEN], the Activity in data set [1] was 51.8%; in data set [2], 60.6%; in [3], 54.6%; in data set [4] it was 54.6%; in data set [6], -1.1 °C; in data set [11], “Toxic”. Also, the Activity in data set [7] came to 34%. For the same molecule, the result in [5] was inactive.

As to `CCN(CC)S(=O)(=O)c1ccc(NC(C)=O)cc1`, the Activity in data set [1] is 2.4%; in [2], 0%; in [3], 0%; in [4], 0%; in [6], -1.8 °C; in data set [7] it was 45.8%. Moreover, the result in data set [5] was Active.

As for `CCNS(=O)(=O)c1ccc(NC(C)=O)cc1`, the Activity in data set [1] was 23%; in data set [2], 6%; in [3], 32.8%; in [4], 24.2%; in [6] it was 0.2 °C; in data set [7], 48.6%. The outcome in data set [9] and in data set [5] was inactive.

For the molecule `CC(=O)Nc1ccc(S(=O)(=O)N2CCNCC2)cc1`, the Activity in [1] stood at 23.5%; in data set [2], 7.2%; in data set [3], 37.1%; in [4] it was 0%; in data set [6] it was 0.2 °C; in data set [7] it was 61.1%. In [5], the outcome was inactive.

For `CC(=O)Nc1ccc(S(=O)(=O)N2CCSCC2)cc1`, the Activity in [1] was 25%; in data set [2], 28.6%; in data set [3], 48.3%; in data set [4], 65.1%; in [6], -0.7 °C; in data set [7], 44%. In addition, the result in [9] and in [5] was inactive.
